# From ChEMBL document CHEMBL1649438, “Activities of ceftobiprole and other cephalosporins against extracellular and intracellular (THP-1 macrophages and keratinocytes) forms of methicillin-susceptible and methicillin-resistant Staphylococcus aureus” (Antimicrob Agents Chemother, 2009)
# Assays:
# Staphylococcus aureus [1] = test: Antimicrobial activity against hospital-acquired vancomycin-intermediate Staphylococcus aureus NRS126 infected in human THP-1 cells assessed as change in bacterial count after 24 hrs; assay type: functional, organism-based; details: NRS126, THP-1, 24 h
# How it was run: (§1)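 THP-1 macrophages infected as described previously, with a postphagocytosis inoculum of 1.5 × 10⁶ to 3.0 × 10⁶ CFU/mg cell protein. Cells were exposed 24 h to increasing extracellular antibiotic concentrations. Response is the change in log10 CFU/mg protein from the inoculum (n = 3), fitted to a Hill function. E0 and Emax were extrapolated to infinitely low and high concentrations. EC50 and static concentration (graphical interpolation) are expressed as multiples of the broth MIC at pH 5.5 or 7.4.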
# Staphylococcus aureus [2] = test: Antimicrobial activity against Panton-valentine leucocidin-positive community-acquired methicillin-resistant Staphylococcus aureus N4090440 infected in human THP-1 cells assessed as bacterial count per mg of cell protein at high extracellular compound concentration after 24 hrs; assay type: functional
# How it was run: (§2)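 THP-1 human macrophages infected with S. aureus (postphagocytosis inoculum 1.5 × 10^6 to 3.0 × 10^6 CFU/mg cell protein), then incubated 24 h with increasing extracellular antibiotic concentrations. Change in log10 CFU/mg cell protein from the postphagocytosis inoculum, n = 3. Hill function fitted on log-transformed data. Low-concentration value (E0) and high-concentration value (Emax) are extrapolated. Where a pH is given, concentrations are expressed as multiples of the broth MIC at that pH.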
# Staphylococcus aureus [3] = test: Antimicrobial activity against Panton-valentine leucocidin-positive community-acquired methicillin-resistant Staphylococcus aureus STA 228 infected in human THP-1 cells assessed as bacterial count per mg of cell protein at low extracellular compound concentration after 24 hrs; assay type: functional; how it was run: as §2
# Staphylococcus aureus [4] = test: Antimicrobial activity against hospital-acquired vancomycin-intermediate Staphylococcus aureus NRS126 infected in human THP-1 cells assessed as bacterial count per mg of cell protein at low extracellular compound concentration after 24 hrs at pH 5.5; assay type: functional; how it was run: as §1
# Staphylococcus aureus [5] = test: Antimicrobial activity against hospital-acquired methicillin-resistant Staphylococcus aureus […] infected in human THP-1 cells assessed as change in bacterial count after 24 hrs at pH 7.4; assay type: functional, organism-based; details: THP-1, 24 h; how it was run: as §1
# Staphylococcus aureus [6] = test: Antimicrobial activity against Panton-valentine leucocidin-positive community-acquired methicillin-resistant Staphylococcus aureus NRS192 infected in human THP-1 cells assessed as change in bacterial count after 24 hrs at pH 7.4; assay type: functional, organism-based; details: NRS192, THP-1, 24 h; how it was run: as §2
# Staphylococcus aureus [7] = test: Antimicrobial activity against methicillin-susceptible Staphylococcus aureus ATCC 11632 infected in human THP-1 cells assessed as bacterial count per mg of cell protein at high extracellular compound concentration after 24 hrs; assay type: functional; how it was run: as §1
# Staphylococcus aureus [8] = test: Antimicrobial activity against hospital-acquired methicillin-resistant Staphylococcus aureus ATCC 33592 infected in human THP-1 cells assessed as change in bacterial count after 24 hrs; assay type: functional, organism-based; details: ATCC 33592, THP-1, 24 h; how it was run: as §1
smiles,measurement,setting,value
Nc1nc(/C(=N/O)C(=O)N[C@@H]2C(=O)N3C(C(=O)O)=C(/C=C4\CCN([C@@H]5CCNC5)C4=O)CS[C@H]23)ns1 [CEFTOBIPROLE],EC50,Staphylococcus aureus [1],0.23 µg/mL
same,log10cfu,Staphylococcus aureus [2],-1.05
same,log10cfu,Staphylococcus aureus [3],2.87
same,log10cfu,Staphylococcus aureus [4],2.63
same,EC50,Staphylococcus aureus [5],0.28 ×MIC
same,EC50,Staphylococcus aureus [6],0.33 ×MIC
same,log10cfu,Staphylococcus aureus [7],-0.95
same,EC50,Staphylococcus aureus [8],1.23 µg/mL
